# Measurements as given in ChEMBL document CHEMBL1154416, “Haemophilus ducreyi is resistant to human antimicrobial peptides” (2007).
# Active and inactive are the calls of the source. The rule behind the calls is not given here. Where a SMILES comes first, the peptide text is derived from it. Bridges are numbered along the chain shown (N, C = ends).
# How the values were obtained:
# [Haemophilus] ducreyi [1] = Bactericidal activity against Haemophilus ducreyi 35000HP assessed as survival at 0.2 ug/ml by antibacterial susceptibility test relative to control; type: functional
# Method in brief: (§1)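 Viable bacteria counted by plating. Survival expressed as percentage of peptide-free control wells. Means ± standard errors of three independent assays; mixed-model analysis with Sidak adjustment, P<0.05.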
# [Haemophilus] ducreyi [2] = Bactericidal activity against Haemophilus ducreyi 35000HP assessed as survival at 2 ug/ml by antibacterial susceptibility test relative to control; type: functional, organism-based; method in brief: as §1
# [Haemophilus] ducreyi [3] = Bactericidal activity against Haemophilus ducreyi 35000HP assessed as survival at 20 ug/ml by antibacterial susceptibility test relative to control; type: functional, organism-based; method in brief: as §1
# [Haemophilus] ducreyi [4] = Bactericidal activity against Haemophilus ducreyi CIP542 assessed as survival at 0.2 ug/ml by antibacterial susceptibility test relative to control; type: functional; method in brief: as §1
# [Haemophilus] ducreyi [5] = Bactericidal activity against Haemophilus ducreyi CIP542 assessed as survival at 20 ug/ml by antibacterial susceptibility test relative to control; type: functional, organism-based; method in brief: as §1
# Escherichia coli [6] = assay: Bactericidal activity against Escherichia coli ML35 assessed as survival at 20 ug/ml relative to control; type: functional; method in brief: as §1
# [Haemophilus] ducreyi [7] = Bactericidal activity against Haemophilus ducreyi 35000HP assessed as survival at 2 ug/ml relative to control; type: functional; method in brief: as §1
# Escherichia coli [8] = assay: Bactericidal activity against Escherichia coli ML35 after 48 to 72 hrs by radial diffusion assay; type: functional; conditions: read-out: MEC
# Method in brief: (§2)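 Radial diffusion assay with salts omitted from the agarose underlay. Activity units are taken from inhibition zones around peptide-loaded wells. MEC is the x intercept of the best-fit line of activity against peptide concentration. Where fewer than two concentrations were active, MEC is recorded as >158 μg/ml, the assay's upper limit. Values are means of three independent assays, each run in duplicate.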
# [Haemophilus] ducreyi [9] = Bactericidal activity against Haemophilus ducreyi 35000HP after 48 to 72 hrs by radial diffusion assay; type: functional; conditions: read-out: MEC; method in brief: as §2
# [Haemophilus] ducreyi [10] = Bactericidal activity against Haemophilus ducreyi CIP542 after 48 to 72 hrs by radial diffusion assay; type: functional; conditions: read-out: MEC; method in brief: as §2
# [Haemophilus] ducreyi [11] = Bactericidal activity against Haemophilus ducreyi 35000HP assessed as survival at 2 ug/ml by tenfold serial dilution assay relative to control; type: functional
# Method in brief: (§3)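 Mid-log-phase cells were suspended in 10 mM sodium phosphate (pH 7.4) with 1% brain-heart infusion broth and exposed to peptide dilutions for 1 h, at 33°C for H. ducreyi or 37°C for E. coli. Survivors were counted by plating, and survival was expressed as a percent of peptide-free control wells. Values are means of three independent assays.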
# Escherichia coli [12] = assay: Bactericidal activity against Escherichia coli ML35 assessed as survival at 2 ug/ml by tenfold serial dilution assay relative to control; type: functional; method in brief: as §3
# [Haemophilus] ducreyi [13] = Bactericidal activity against Haemophilus ducreyi 35000HP assessed as survival at 0.5 ug/ml by twofold serial dilution assay relative to control; type: functional; method in brief: as §3
# Escherichia coli [14] = assay: Bactericidal activity against Escherichia coli ML35 assessed as survival at 0.5 ug/ml by twofold serial dilution assay relative to control; type: functional; method in brief: as §3
Structure (SMILES),Activity ([Haemophilus] ducreyi [1]),Activity ([Haemophilus] ducreyi [2]),Activity ([Haemophilus] ducreyi [3]),Activity ([Haemophilus] ducreyi [4]),Activity ([Haemophilus] ducreyi [5]),Activity (Escherichia coli [6]) [%],Activity ([Haemophilus] ducreyi [7]) [%],minimal effective concentration (Escherichia coli [8]) [µg/mL],minimal effective concentration ([Haemophilus] ducreyi [9]) [µg/mL],minimal effective concentration ([Haemophilus] ducreyi [10]) [µg/mL],Activity ([Haemophilus] ducreyi [11]) [%],Activity (Escherichia coli [12]) [%],Activity ([Haemophilus] ducreyi [13]) [%],Activity (Escherichia coli [14]) [%]
CC[C@H](C)[C@@H]1NC(=O)[C@H](CCCNC(=N)N)NC(=O)[C@H](Cc2ccc(O)cc2)NC(=O)[C@H](CCC(=O)O)NC(=O)[C@H](CCC(N)=O)NC(=O)[C@H](CO)NC(=O)[C@H](CCCNC(=N)N)NC(=O)[C@@H]2CSSC[C@@H](C(=O)N[C@@H](CC(C)C)C(=O)N[C@@H](CCCNC(=N)N)C(=O)N[C@@H](CCCCN)C(=O)O)NC(=O)[C@@H]3NC(=O)[C@H](C)NC(=O)[C@H](Cc4ccc(O)cc4)NC(=O)[C@H]([C@@H](C)O)NC(=O)[C@H](CC(N)=O)NC(=O)[C@H]4CCCN4C(=O)[C@H](CSSC[C@H](NC(=O)[C@H](CCCNC(=N)N)NC(=O)[C@H](C)NC(=O)[C@H]([C@@H](C)O)NC(=O)CNC(=O)[C@H](Cc4ccc(O)cc4)NC(=O)CNC(=O)[C@@H](NC(=O)[C@@H](NC(=O)[C@H](CCCNC(=N)N)NC(=O)[C@H](CC(=O)O)NC(=O)[C@H](CC(C)C)NC(=O)[C@@H](N)CCC(=O)O)[C@@H](C)CC)CSS3)C(=O)N[C@@H](CCCNC(=N)N)C(=O)N[C@@H](CCCCN)C(=O)N[C@@H](CCCCN)C(=O)N2)NC(=O)[C@H](CCCNC(=N)N)NC(=O)CNC1=O,inactive,inactive,inactive,inactive,inactive,–,–,–,–,–,–,–,–,–
"CC[C@H](C)[C@@H]1NC(=O)[C@@H]2CSSC[C@@H]3NC(=O)[C@H](Cc4ccccc4)NC(=O)[C@H](C)NC(=O)[C@H](Cc4c[nH]c5ccccc45)NC(=O)[C@H](CC(C)C)NC(=O)[C@H](CCCNC(=N)N)NC(=O)CNC(=O)[C@H](CCC(N)=O)NC(=O)[C@H](Cc4ccc(O)cc4)NC(=O)[C@H]([C@@H](C)CC)NC(=O)[C@H](CSSC[C@H](NC(=O)[C@H](Cc4ccc(O)cc4)NC(=O)[C@@H](N)CSSC[C@@H](C(=O)O)NC3=O)C(=O)N[C@@H](CCCNC(=N)N)C(=O)N[C@@H]([C@@H](C)CC)C(=O)N3CCC[C@H]3C(=O)N[C@@H](C)C(=O)N2)NC(=O)[C@H]([C@@H](C)O)NC(=O)CNC(=O)[C@H](Cc2ccc(O)cc2)NC(=O)[C@H](CCCNC(=N)N)NC(=O)[C@H](CCCNC(=N)N)NC(=O)[C@H](CCC(=O)O)NC(=O)CNC(=O)[C@H](C)NC1=O (H-CYCRIPACIAGERRYGTCIYQGRLWAFCC-OH; disulfide 1-29, 3-18, 8-28)",inactive,inactive,inactive,inactive,inactive,10,–,–,–,–,–,–,–,–
"CC[C@H](C)[C@@H]1NC(=O)[C@H](CCCCN)NC(=O)[C@H]([C@@H](C)O)NC(=O)[C@H](Cc2ccccc2)NC(=O)[C@H]([C@@H](C)CC)NC(=O)[C@@H]2CCCN2C(=O)[C@@H]2CSSC[C@@H](C(=O)N[C@@H](CCCCN)C(=O)O)NC(=O)[C@@H]3CSSC[C@H](NC(=O)[C@H](CC(N)=O)NC(=O)[C@H](Cc4ccc(O)cc4)NC(=O)[C@H](Cc4cnc[nH]4)NC(=O)[C@@H](N)CC(=O)O)C(=O)N[C@@H](C(C)C)C(=O)N[C@@H](CO)C(=O)N[C@@H](CO)C(=O)NCC(=O)NCC(=O)N[C@@H](CCC(N)=O)C(=O)N[C@@H](CSSC[C@H](NC(=O)[C@H]([C@@H](C)O)NC(=O)CNC(=O)[C@H](CCC(N)=O)NC1=O)C(=O)N[C@@H](Cc1ccc(O)cc1)C(=O)N[C@@H](CCCNC(=N)N)C(=O)NCC(=O)N[C@@H](CCCCN)C(=O)N[C@@H](C)C(=O)N[C@@H](CCCCN)C(=O)N3)C(=O)N[C@@H](CC(C)C)C(=O)N[C@@H](Cc1ccc(O)cc1)C(=O)N[C@@H](CO)C(=O)N[C@@H](C)C(=O)N2 (H-DHYNCVSSGGQCLYSACPIFTKIQGTCYRGKAKCCK-OH; disulfide 5-34, 12-27, 17-35)",inactive,inactive,inactive,inactive,inactive,–,–,–,–,–,–,–,–,–
"CC[C@H](C)[C@@H]1NC(=O)[C@H](CCCNC(=N)N)NC(=O)[C@H](Cc2ccc(O)cc2)NC(=O)[C@H](CCC(=O)O)NC(=O)[C@H](CCC(N)=O)NC(=O)[C@H](CO)NC(=O)[C@H](CCCNC(=N)N)NC(=O)[C@@H]2CSSC[C@@H](C(=O)N[C@@H](CC(C)C)C(=O)N[C@@H](CCCNC(=N)N)C(=O)N[C@@H](CCCCN)C(=O)O)NC(=O)[C@@H]3CSSC[C@H](NC(=O)[C@@H](NC(=O)[C@H](CCCNC(=N)N)NC(=O)[C@H](CC(=O)O)NC(=O)[C@H](CC(C)C)NC(=O)[C@@H](N)CCC(=O)O)[C@@H](C)CC)C(=O)NCC(=O)N[C@@H](Cc4ccc(O)cc4)C(=O)NCC(=O)N[C@@H]([C@@H](C)O)C(=O)N[C@@H](C)C(=O)N[C@@H](CCCNC(=N)N)C(=O)N[C@@H](CSSC[C@H](NC(=O)[C@H](CCCNC(=N)N)NC(=O)CNC1=O)C(=O)N1CCC[C@H]1C(=O)N[C@@H](CC(N)=O)C(=O)N[C@@H]([C@@H](C)O)C(=O)N[C@@H](Cc1ccc(O)cc1)C(=O)N[C@@H](C)C(=O)N3)C(=O)N[C@@H](CCCNC(=N)N)C(=O)N[C@@H](CCCCN)C(=O)N[C@@H](CCCCN)C(=O)N2 (H-ELDRICGYGTARCRKKCRSQEYRIGRCPNTYACCLRK-OH; disulfide 6-33, 13-27, 17-34)",–,–,–,–,–,<7,>84,12.6,> 158,> 158,–,–,–,–
CC[C@H](C)[C@H](NC(=O)[C@H](CCCCN)NC(=O)[C@H](CCC(=O)O)NC(=O)[C@H](CCCCN)NC(=O)[C@H](CO)NC(=O)[C@H](CCCCN)NC(=O)[C@H](CCCNC(=N)N)NC(=O)[C@H](Cc1ccccc1)NC(=O)[C@H](Cc1ccccc1)NC(=O)[C@H](CC(=O)O)NC(=O)CNC(=O)[C@H](CC(C)C)NC(=O)[C@@H](N)CC(C)C)C(=O)NCC(=O)N[C@@H](CCCCN)C(=O)N[C@@H](CCC(=O)O)C(=O)N[C@@H](Cc1ccccc1)C(=O)N[C@@H](CCCCN)C(=O)N[C@@H](CCCNC(=N)N)C(=O)N[C@H](C(=O)N[C@H](C(=O)N[C@@H](CCC(N)=O)C(=O)N[C@@H](CCCNC(=N)N)C(=O)N[C@H](C(=O)N[C@@H](CCCCN)C(=O)N[C@@H](CC(=O)O)C(=O)N[C@@H](Cc1ccccc1)C(=O)N[C@@H](CC(C)C)C(=O)N[C@@H](CCCNC(=N)N)C(=O)N[C@@H](CC(N)=O)C(=O)N[C@@H](CC(C)C)C(=O)N[C@H](C(=O)N1CCC[C@H]1C(=O)N[C@@H](CCCNC(=N)N)C(=O)N[C@H](C(=O)N[C@@H](CCC(=O)O)C(=O)N[C@@H](CO)C(=O)O)[C@@H](C)O)C(C)C)[C@@H](C)CC)C(C)C)[C@@H](C)CC [CATHELICIDIN],inactive,inactive,inactive,inactive,inactive,–,–,6.2,> 158,> 158,16,5,43,3
